# From ChEMBL document CHEMBL3779767, “Identification of potent and selective MTH1 inhibitors” (Bioorg Med Chem Lett, 2016)
# Activity calls are given as the source filed them. The calls are words filed in the database; no cut-off is given here.
# Experiments:
# NCI-H358 = experiment: Antiproliferative activity against human NCI-H358 cells assessed as change in phenotypic response up to 50 uM; assay type: functional, cell-based
# [1] = biological target: Epidermal growth factor receptor (Homo sapiens) (UniProt P00533); experiment: Inhibition of partial length human EGFR expressed in bacterial system at 1 uM
# Summary of the method: (§1)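 Single-point screen within a 97-kinase profiling panel, with the test compound at 1 µM.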
# [2] = biological target: Serine/threonine-protein kinase pim-2 (Homo sapiens) (UniProt Q9P1W9); experiment: Inhibition of partial length human PIM2 expressed in bacterial system at 1 uM
# Summary of the method: (§2)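 Single-concentration screen across a panel of 97 kinases, with the test compound at 1 uM.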
# [3] = biological target: Mitogen-activated protein kinase kinase kinase 4 (Homo sapiens) (UniProt Q9Y6R4); experiment: Inhibition of partial length human MAP3K4 expressed in bacterial system at 1 uM; summary of the method: as §1
# [4] = biological target: Protein kinase C epsilon type (Homo sapiens) (UniProt Q02156); experiment: Inhibition of partial length human PRKCE expressed in mammalian system at 1 uM; summary of the method: as §2
# [5] = biological target: Phosphatidylinositol 4,5-bisphosphate 3-kinase catalytic subunit alpha isoform (Homo sapiens) (UniProt P42336); experiment: Inhibition of partial length human PIK3Calpha expressed in mammalian system at 1 uM; summary of the method: as §2
# [6] = biological target: Serine/threonine-protein kinase B-raf (Homo sapiens) (UniProt P15056); experiment: Inhibition of partial length human BRAF expressed in mammalian system at 1 uM; summary of the method: as §1
# [7] = biological target: Serine/threonine-protein kinase PLK4 (Homo sapiens) (UniProt O00444); experiment: Inhibition of partial length human PLK4 expressed in mammalian system at 1 uM; summary of the method: as §2
# [8] = biological target: Casein kinase I isoform gamma-2 (Homo sapiens) (UniProt P78368); experiment: Inhibition of partial length human CSNK1G2 expressed in bacterial system at 1 uM; summary of the method: as §1
# SW480 = experiment: Antiproliferative activity against human SW480 cells assessed as change in phenotypic response up to 50 uM; assay type: functional, cell-based
# [9] = biological target: Cyclin-dependent kinase 3 (Homo sapiens) (UniProt Q00526); experiment: Inhibition of partial length human CDK3 expressed in bacterial system at 1 uM; summary of the method: as §1
# HCT-116 = experiment: Antiproliferative activity against human HCT116 cells assessed as change in phenotypic response up to 50 uM; assay type: functional, cell-based
# [10] = biological target: Insulin-like growth factor 1 receptor (Homo sapiens) (UniProt P08069); experiment: Inhibition of partial length human IGF1R expressed in bacterial system at 1 uM; summary of the method: as §1
# [11] = test system: Tyrosine-protein kinase ABL1 (Homo sapiens), P00519 [E255K]; experiment: Inhibition of partial length human ABL1 E255K mutant phosphorylation expressed in mammalian system at 1 uM; summary of the method: as §1
# [12] = biological target: Serine/threonine-protein kinase PAK 1 (Homo sapiens) (UniProt Q13153); experiment: Inhibition of partial length human PAK1 expressed in bacterial system at 1 uM; summary of the method: as §2
# [13] = Solubility of the compound in PBS at pH 7; assay type: physicochemical
# Summary of the method: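 Aqueous solubility was determined in sodium phosphate buffer at pH 7.0.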
# [14] = biological target: Casein kinase I isoform delta (Homo sapiens) (UniProt P48730); experiment: Inhibition of partial length human CSNK1D expressed in bacterial system at 1 uM; summary of the method: as §1
# [15] = Plasma protein binding in human; assay type: ADME, cell-free; conditions: read-out: PPB (converted)
# [16] = Half life in human plasma; assay type: ADME, cell-free
# Summary of the method: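 Plasma stability was measured in human and rat plasma, with half-life reported in hours.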
# MRC5 = experiment: Cytotoxicity against human MRC5 cells assessed as change in phenotypic response measured after prolonged treatment; assay type: cell-based
# [17] = biological target: Angiopoietin-1 receptor (Homo sapiens) (UniProt Q02763); experiment: Inhibition of partial length human TIE2 expressed in bacterial system at 1 uM; summary of the method: as §2
# [18] = biological target: MAP kinase-interacting serine/threonine-protein kinase 1 (Homo sapiens) (UniProt Q9BUB5); experiment: Inhibition of partial length human MKNK1 expressed in mammalian system at 1 uM; summary of the method: as §2
# U2OS = experiment: Antiproliferative activity against human U2OS cells assessed as change in phenotypic response measured after prolonged treatment; assay type: functional, cell-based
# [19] = Fraction unbound in human plasma; assay type: ADME, cell-free
# [20] = biological target: Serine/threonine-protein kinase PAK 2 (Homo sapiens) (UniProt Q13177); experiment: Inhibition of partial length human PAK2 expressed in bacterial system at 1 uM; summary of the method: as §2
# [21] = biological target: 3-phosphoinositide-dependent protein kinase 1 (Homo sapiens) (UniProt O15530); experiment: Inhibition of partial length human PDPK1 expressed in bacterial system at 1 uM; summary of the method: as §2
# [22] = biological target: Mitogen-activated protein kinase 11 (Homo sapiens) (UniProt Q15759); experiment: Inhibition of partial length human p38beta expressed in bacterial system at 1 uM; summary of the method: as §2
# UOK 262 = experiment: Antiproliferative activity against human UOK 262 cells assessed as change in phenotypic response up to 50 uM; assay type: functional, cell-based
# [23] = biological target: Serine/threonine-protein kinase PLK3 (Homo sapiens) (UniProt Q9H4B4); experiment: Inhibition of partial length human PLK3 expressed in mammalian system at 1 uM; summary of the method: as §2
# [24] = biological target: RAC-beta serine/threonine-protein kinase (Homo sapiens) (UniProt P31751); experiment: Inhibition of partial length human AKT2 expressed in bacterial system at 1 uM; summary of the method: as §1
# [25] = test system: Epidermal growth factor receptor (Homo sapiens), P04626+P00533+Q15303+P21860 [L858R]; experiment: Inhibition of partial length human EGFR L858R mutant expressed in bacterial system at 1 uM
# Summary of the method: (§3)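 Single-concentration screen at 1 µM test concentration, run as part of a commercial binding/activity profiling panel covering 97 kinases.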
# [26] = Efflux ratio of permeability in MDCK cells; assay type: ADME, cell-based, Canis lupus familiaris; conditions: dog
# Summary of the method: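 Permeability measured across a confluent MDCK cell monolayer, with the efflux ratio reported alongside the permeability value.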
# [27] = biological target: Ribosomal protein S6 kinase alpha-2 (Homo sapiens) (UniProt Q15349); experiment: Inhibition of N-terminal partial length human RSK2 kinase domain 1 expressed in mammalian system at 1 uM; summary of the method: as §1
# HMEC = experiment: Cytotoxicity against human HMEC cells assessed as change in phenotypic response measured after prolonged treatment; assay type: cell-based
# [28] = Intrinsic clearance in mouse liver microsomes; assay type: ADME
# [29] = biological target: ALK tyrosine kinase receptor (Homo sapiens) (UniProt Q9UM73); experiment: Inhibition of partial length human ALK expressed in mammalian system at 1 uM; summary of the method: as §1
# [30] = biological target: Activin receptor type-1B (Homo sapiens) (UniProt P36896); experiment: Inhibition of partial length human ACVR1B expressed in bacterial system at 1 uM; summary of the method: as §1
# Liver microsome = experiment: Intrinsic clearance in human liver microsomes; assay type: ADME
# [31] = biological target: Mitogen-activated protein kinase 9 (Homo sapiens) (UniProt P45984); experiment: Inhibition of partial length human JNK2 expressed in mammalian system at 1 uM; summary of the method: as §1
# MDA-MB-231 = experiment: Antiproliferative activity against human MDA-MB-231 cells assessed as change in phenotypic response measured after prolonged treatment; assay type: functional, cell-based
# HeLa = experiment: Antiproliferative activity against human HeLa cells assessed as change in phenotypic response up to 50 uM; assay type: functional, cell-based
# NCI-H460 = experiment: Antiproliferative activity against human NCI-H460 cells assessed as change in phenotypic response up to 50 uM; assay type: functional, cell-based
# [32] = biological target: Receptor tyrosine-protein kinase erbB-2 (Homo sapiens) (UniProt P04626); experiment: Inhibition of partial length human ERBB2 expressed in mammalian system at 1 uM; summary of the method: as §3
# Sequence of Mitogen-activated protein kinase kinase kinase 4 (Homo sapiens) (Q9Y6R4 whole entry): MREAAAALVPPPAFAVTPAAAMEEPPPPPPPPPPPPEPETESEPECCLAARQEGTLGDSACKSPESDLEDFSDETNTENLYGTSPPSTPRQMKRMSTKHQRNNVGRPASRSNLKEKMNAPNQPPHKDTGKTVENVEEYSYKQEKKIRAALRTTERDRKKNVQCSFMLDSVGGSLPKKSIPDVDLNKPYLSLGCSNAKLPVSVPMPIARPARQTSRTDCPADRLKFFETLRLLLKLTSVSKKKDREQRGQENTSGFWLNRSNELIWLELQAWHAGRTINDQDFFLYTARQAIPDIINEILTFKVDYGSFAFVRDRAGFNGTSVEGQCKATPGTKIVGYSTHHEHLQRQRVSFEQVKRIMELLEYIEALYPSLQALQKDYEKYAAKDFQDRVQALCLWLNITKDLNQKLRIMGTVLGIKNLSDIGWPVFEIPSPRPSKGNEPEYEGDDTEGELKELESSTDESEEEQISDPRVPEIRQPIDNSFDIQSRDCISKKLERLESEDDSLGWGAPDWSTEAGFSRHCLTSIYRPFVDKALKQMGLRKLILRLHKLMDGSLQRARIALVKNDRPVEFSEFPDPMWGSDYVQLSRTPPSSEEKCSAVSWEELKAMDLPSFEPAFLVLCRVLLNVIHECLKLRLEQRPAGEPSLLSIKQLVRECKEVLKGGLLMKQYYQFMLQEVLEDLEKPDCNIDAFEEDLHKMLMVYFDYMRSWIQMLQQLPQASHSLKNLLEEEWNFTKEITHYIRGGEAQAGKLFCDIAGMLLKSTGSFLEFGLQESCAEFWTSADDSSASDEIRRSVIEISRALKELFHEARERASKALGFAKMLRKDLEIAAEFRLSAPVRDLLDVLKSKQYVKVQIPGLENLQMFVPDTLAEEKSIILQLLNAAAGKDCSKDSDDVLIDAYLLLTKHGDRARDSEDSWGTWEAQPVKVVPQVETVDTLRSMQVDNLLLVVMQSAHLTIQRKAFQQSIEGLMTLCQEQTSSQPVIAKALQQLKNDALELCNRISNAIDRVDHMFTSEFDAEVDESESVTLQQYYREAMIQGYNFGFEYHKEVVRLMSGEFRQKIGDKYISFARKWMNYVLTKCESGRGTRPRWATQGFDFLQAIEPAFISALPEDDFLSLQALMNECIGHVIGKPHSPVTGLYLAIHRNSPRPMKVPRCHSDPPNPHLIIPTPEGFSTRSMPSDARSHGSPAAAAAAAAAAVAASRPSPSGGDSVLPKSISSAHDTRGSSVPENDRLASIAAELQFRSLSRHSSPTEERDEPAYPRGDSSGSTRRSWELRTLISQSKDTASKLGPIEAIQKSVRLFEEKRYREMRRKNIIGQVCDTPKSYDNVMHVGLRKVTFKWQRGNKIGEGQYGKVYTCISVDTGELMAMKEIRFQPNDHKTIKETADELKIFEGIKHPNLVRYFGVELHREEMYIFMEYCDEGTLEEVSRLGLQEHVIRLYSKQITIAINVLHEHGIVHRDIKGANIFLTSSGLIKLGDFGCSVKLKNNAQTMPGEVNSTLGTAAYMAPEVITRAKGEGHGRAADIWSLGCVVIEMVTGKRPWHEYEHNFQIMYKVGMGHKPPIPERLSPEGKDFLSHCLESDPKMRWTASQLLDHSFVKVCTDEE
# Sequence of Serine/threonine-protein kinase B-raf (Homo sapiens) (P15056 whole entry): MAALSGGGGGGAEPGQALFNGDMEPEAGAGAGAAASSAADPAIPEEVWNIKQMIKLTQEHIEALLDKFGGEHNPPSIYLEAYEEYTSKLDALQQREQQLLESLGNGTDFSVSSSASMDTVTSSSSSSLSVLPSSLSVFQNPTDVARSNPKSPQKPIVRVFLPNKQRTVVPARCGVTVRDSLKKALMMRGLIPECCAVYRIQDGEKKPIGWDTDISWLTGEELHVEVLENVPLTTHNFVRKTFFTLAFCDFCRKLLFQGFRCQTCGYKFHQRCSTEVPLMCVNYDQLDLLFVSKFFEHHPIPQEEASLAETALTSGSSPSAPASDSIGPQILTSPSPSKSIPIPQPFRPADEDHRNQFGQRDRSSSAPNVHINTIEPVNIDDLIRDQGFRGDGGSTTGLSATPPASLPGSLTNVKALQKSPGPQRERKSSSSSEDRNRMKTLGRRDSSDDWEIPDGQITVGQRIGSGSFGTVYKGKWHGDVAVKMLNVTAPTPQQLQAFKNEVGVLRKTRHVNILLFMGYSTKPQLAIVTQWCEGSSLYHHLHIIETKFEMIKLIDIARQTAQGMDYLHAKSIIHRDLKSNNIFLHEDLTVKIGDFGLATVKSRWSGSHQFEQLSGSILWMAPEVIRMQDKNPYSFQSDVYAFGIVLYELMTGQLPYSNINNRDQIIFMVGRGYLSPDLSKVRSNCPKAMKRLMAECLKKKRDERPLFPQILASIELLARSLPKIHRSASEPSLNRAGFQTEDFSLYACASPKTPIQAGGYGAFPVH
# Sequence of Ribosomal protein S6 kinase alpha-2 (Homo sapiens) (Q15349 whole entry, the tested form may be a part): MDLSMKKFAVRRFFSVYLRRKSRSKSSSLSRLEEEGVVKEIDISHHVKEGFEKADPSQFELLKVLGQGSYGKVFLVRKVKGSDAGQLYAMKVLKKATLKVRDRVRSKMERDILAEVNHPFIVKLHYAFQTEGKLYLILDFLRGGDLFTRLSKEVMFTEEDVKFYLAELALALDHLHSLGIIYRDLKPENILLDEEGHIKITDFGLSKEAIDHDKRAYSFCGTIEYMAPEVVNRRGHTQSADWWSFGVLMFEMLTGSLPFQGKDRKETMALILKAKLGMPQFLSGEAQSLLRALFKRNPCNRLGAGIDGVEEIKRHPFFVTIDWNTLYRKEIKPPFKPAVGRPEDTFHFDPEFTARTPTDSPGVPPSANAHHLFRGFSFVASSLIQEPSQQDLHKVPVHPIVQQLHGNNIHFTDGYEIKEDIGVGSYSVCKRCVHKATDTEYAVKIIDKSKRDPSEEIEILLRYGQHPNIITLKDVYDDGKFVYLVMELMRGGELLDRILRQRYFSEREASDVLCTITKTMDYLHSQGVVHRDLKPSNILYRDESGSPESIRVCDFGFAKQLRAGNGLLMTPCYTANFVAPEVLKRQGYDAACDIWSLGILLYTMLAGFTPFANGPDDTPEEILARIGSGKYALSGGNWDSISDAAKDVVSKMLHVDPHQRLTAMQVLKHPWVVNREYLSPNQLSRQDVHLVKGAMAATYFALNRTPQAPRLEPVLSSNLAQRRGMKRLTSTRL
# Sequence of Serine/threonine-protein kinase PLK3 (Homo sapiens) (Q9H4B4 whole entry, looked up): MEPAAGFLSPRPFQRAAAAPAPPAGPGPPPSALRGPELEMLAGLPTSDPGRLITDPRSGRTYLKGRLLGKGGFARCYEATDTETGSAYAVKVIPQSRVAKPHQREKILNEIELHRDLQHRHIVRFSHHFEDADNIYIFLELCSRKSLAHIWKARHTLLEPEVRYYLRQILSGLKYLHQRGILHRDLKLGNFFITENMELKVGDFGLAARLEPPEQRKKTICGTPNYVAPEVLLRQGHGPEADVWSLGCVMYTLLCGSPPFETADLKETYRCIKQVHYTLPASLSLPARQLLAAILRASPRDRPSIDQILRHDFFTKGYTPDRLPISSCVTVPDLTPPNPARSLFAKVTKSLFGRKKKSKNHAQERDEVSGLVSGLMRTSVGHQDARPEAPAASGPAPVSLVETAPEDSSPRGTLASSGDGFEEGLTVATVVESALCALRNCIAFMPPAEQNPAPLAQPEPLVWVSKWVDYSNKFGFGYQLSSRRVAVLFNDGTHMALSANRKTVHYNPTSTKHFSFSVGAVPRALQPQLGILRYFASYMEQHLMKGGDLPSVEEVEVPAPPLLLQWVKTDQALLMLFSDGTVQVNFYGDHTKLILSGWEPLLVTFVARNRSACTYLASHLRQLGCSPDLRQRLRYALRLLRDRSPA
# Sequence of Tyrosine-protein kinase ABL1 (Homo sapiens), P00519 [E255K] (P00519 whole entry E255K): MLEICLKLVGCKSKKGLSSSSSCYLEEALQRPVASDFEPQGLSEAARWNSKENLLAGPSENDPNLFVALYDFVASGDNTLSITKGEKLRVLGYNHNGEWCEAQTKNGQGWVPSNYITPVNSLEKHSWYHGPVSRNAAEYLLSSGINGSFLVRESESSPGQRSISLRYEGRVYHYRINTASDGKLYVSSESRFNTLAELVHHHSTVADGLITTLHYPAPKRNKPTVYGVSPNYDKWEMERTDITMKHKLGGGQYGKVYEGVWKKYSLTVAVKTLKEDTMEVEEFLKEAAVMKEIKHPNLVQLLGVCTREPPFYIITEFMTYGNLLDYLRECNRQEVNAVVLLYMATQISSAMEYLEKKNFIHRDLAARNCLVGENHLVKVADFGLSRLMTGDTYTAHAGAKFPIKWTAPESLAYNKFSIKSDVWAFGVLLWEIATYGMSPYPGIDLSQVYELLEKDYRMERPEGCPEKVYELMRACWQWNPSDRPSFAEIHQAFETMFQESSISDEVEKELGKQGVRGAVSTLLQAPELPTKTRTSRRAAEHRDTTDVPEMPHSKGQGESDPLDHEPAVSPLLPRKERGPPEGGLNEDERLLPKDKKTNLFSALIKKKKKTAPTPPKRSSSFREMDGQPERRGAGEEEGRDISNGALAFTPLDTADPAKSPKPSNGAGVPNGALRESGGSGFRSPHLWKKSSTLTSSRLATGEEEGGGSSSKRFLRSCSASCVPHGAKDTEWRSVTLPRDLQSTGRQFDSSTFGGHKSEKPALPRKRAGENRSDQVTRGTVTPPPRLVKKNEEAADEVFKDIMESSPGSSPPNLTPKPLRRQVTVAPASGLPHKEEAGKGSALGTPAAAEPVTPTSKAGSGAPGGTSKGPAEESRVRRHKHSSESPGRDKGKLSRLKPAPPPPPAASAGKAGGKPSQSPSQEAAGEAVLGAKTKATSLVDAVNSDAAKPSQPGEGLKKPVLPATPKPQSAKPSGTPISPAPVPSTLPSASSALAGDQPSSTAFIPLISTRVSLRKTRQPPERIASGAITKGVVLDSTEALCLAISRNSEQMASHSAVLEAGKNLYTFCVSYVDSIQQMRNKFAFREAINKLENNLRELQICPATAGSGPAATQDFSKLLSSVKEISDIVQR
compound,measurement,setting,value
Cc1cnc(N)nc1OCC(C)(C)CO,Activity,NCI-H358,inactive
same,inhibition,[1],inactive
same,inhibition,[2],inactive
same,inhibition,[3],inactive
same,inhibition,[4],inactive
same,inhibition,[5],inactive
same,inhibition,[6],inactive
same,inhibition,[7],inactive
same,inhibition,[8],inactive
same,Activity,SW480,inactive
same,inhibition,[9],inactive
same,Activity,HCT-116,inactive
same,inhibition,[10],inactive
same,inhibition,[11],inactive
same,inhibition,[12],inactive
same,solubility,[13],75.6 µM
same,inhibition,[14],inactive
same,fraction unbound,[15],0.46
same,half-life,[16],58 h
same,Activity,MRC5,Non-toxic
same,inhibition,[17],inactive
same,inhibition,[18],inactive
same,Activity,U2OS,inactive
same,fraction unbound,[19],0.46
same,inhibition,[20],inactive
same,inhibition,[21],inactive
same,inhibition,[22],inactive
same,Activity,UOK 262,inactive
same,inhibition,[23],inactive
same,inhibition,[24],inactive
same,inhibition,[25],inactive
same,efflux ratio,[26],0.8
same,inhibition,[27],inactive
same,Activity,HMEC,Non-toxic
same,CLH,[28],60 µL/min/mg
same,inhibition,[29],inactive
same,inhibition,[30],inactive
same,CLH,Liver microsome,7.5 µL/min/mg
same,inhibition,[31],inactive
same,Activity,MDA-MB-231,inactive
same,Activity,HeLa,inactive
same,Activity,NCI-H460,inactive
same,inhibition,[32],inactive
